In ChEMBL document CHEMBL4390648, “Chemical synthesis, crystal structure, versatile evaluation of their biological activities and molecular simulations of novel pyrithiobac derivatives” (Eur J Med Chem, 2019):
Values after ≈ are worked out from the molar mass of the structure shown. Active and inactive are the calls of the source. The calls are words filed in the database; no cut-off is given here.

Tests used:
Ceratobasidium cereale [1] = experiment: Antifungal activity against Rhizoctonia cerealis assessed as reduction in growth at 50 mg/l by mycelium growth rate method relative to control; assay type: functional
Outline: (§1)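 Mycelium growth rate method against S. sclerotiorum, P. capsici, P. piricola, R. cerealis, W. anthracnose and R. bakanae. Each compound tested at 50 mg/L, with chlorothalonil and PTB as controls. Relative inhibitory ratio (%) calculated from mycelial growth.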

Sclerotinia sclerotiorum = experiment: Antifungal activity against Sclerotinia sclerotiorum assessed as reduction in growth at 50 mg/l by mycelium growth rate method relative to control; assay type: functional; outline: as §1
Phytophthora capsici = experiment: Antifungal activity against Phytophthora capsici assessed as reduction in growth at 50 mg/l by mycelium growth rate method relative to control; assay type: functional; outline: as §1
[2] = tested on: Botryosphaeria berengeriana; experiment: Antifungal activity against Physalospora pyricola assessed as reduction in growth at 50 mg/l by mycelium growth rate method relative to control; assay type: functional; outline: as §1
Colletotrichum = experiment: Antifungal activity against Colletotrichum (W. anthracnose) assessed as reduction in growth at 50 mg/l by mycelium growth rate method relative to control; assay type: functional; outline: as §1
Fusarium fujikuroi = experiment: Antifungal activity against Gibberella fujikuroi assessed as reduction in growth at 50 mg/l by mycelium growth rate method relative to control; assay type: functional; outline: as §1
Ceratobasidium cereale [3] = experiment: Antifungal activity against Rhizoctonia cerealis assessed as reduction in growth mycelium growth rate method relative to control; assay type: functional, organism-based
Outline: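 EC50 against R. cerealis derived from mycelium growth-rate inhibition over a concentration series, using a probit fit: Probit = m(log10[I] − log10[EC50]) + 5.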

Candida albicans [4] = experiment: Antifungal activity against Candida albicans isolate 17 grown in RPMI 1640 medium incubated for 24 hrs by microdilution method; assay type: functional; conditions: isolate 17, 24 h
Outline: (§2)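 C. albicans standard strain SC5314 and clinical isolates g5 and 17# tested by broth microdilution in YNB or RPMI 1640 medium. Plates incubated at 35 °C for up to 72 h, with visual readings taken at 24 h. MIC taken as the lowest concentration preventing visible growth.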

Candida albicans [5] = experiment: Antifungal activity against Candida albicans SC5314 grown in RPMI 1640 medium incubated for 24 hrs by microdilution method; assay type: functional; conditions: SC5314, 24 h; outline: as §2
Candida albicans [6] = experiment: Inhibition of Candida albicans AHAS catalytic subunit at 10 uM using pyruvate as substrate measured after 30 mins by colorimetric method relative to control
Outline: (§3)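 Colorimetric assay in 50 mM potassium phosphate pH 7.0 with 50 mM pyruvate, 1 mM thiamine diphosphate, 10 mM MgCl2 and 10 μM FAD. Incubated 30 min at 37 °C for plant AHAS and 30 °C for fungal AHAS. Acetolactate formed was then quantified.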

Candida albicans [7] = experiment: Inhibition of Candida albicans AHAS catalytic subunit at 100 uM using pyruvate as substrate measured after 30 mins by colorimetric method relative to control; outline: as §3
Candida albicans [8] = experiment: Antifungal activity against Candida albicans isolate g5 grown in RPMI 1640 medium incubated for 24 hrs by microdilution method; assay type: functional; conditions: isolate g5, 24 h; outline: as §2
Candida albicans [9] = experiment: Antifungal activity against Candida albicans SC5314 grown in YNB medium incubated for 24 hrs by microdilution method; assay type: functional; conditions: SC5314, 24 h; outline: as §2
Candida albicans [10] = experiment: Antifungal activity against Candida albicans isolate 17 grown in YNB medium incubated for 24 hrs by microdilution method; assay type: functional; conditions: isolate 17, 24 h; outline: as §2
Candida albicans [11] = experiment: Antifungal activity against Candida albicans isolate g5 grown in YNB medium incubated for 24 hrs by microdilution method; assay type: functional; conditions: isolate g5, 24 h; outline: as §2
Arabidopsis thaliana [12] = experiment: Inhibition of Arabidopsis thaliana AHAS catalytic subunit using pyruvate as substrate at 100 uM measured after 30 mins by colorimetric method relative to control; outline: as §3
Arabidopsis thaliana [13] = experiment: Inhibition of Arabidopsis thaliana AHAS catalytic subunit using pyruvate as substrate at 10 uM measured after 30 mins by colorimetric method relative to control; outline: as §3
[14] = tested on: Brassica rapa subsp. oleifera; experiment: Herbicidal activity against Brassica campestris L assessed as inhibition of rape root growth at 100 mg/l root growth incubated for 48 hrs relative to control; assay type: functional
Outline: (§4)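 Rape seeds soaked in distilled water for 4 h, then placed on filter paper wetted with inhibitor solution, 15 seeds per 6-cm dish. Germinated in the dark at 28 °C for 48 h. Mean length of 10 roots per plate measured.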

[15] = tested on: Brassica rapa subsp. oleifera; experiment: Herbicidal activity against Brassica campestris L assessed as inhibition of rape root growth at 10 mg/l root growth incubated for 48 hrs relative to control; assay type: functional; outline: as §4
Mythimna separata = experiment: Insecticidal activity against Mythimna separata assessed as larval mortality at 600 mg/l by leaf-dip method; assay type: functional
Tobacco mosaic virus [16] = experiment: Antiviral activity against Tobacco mosaic virus inoculated in Nicotiana tabacum leaves assessed as passivation by measuring local lesion numbers at 500 mg/l pre-incubated with virus for 30 mins followed by inoculation and measured up to 4 days; assay type: functional
Outline: (§5)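 Passivation assay: TMV mixed with an equal volume of compound solution for 30 min, then rubbed onto the left half of N. tabacum L. leaves. The right half received virus mixed with solvent as control. Local lesions counted 3–4 days after inoculation. Compounds tested at 500 or 100 mg/L.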

Tobacco mosaic virus [17] = experiment: Antiviral activity against Tobacco mosaic virus inoculated in Nicotiana tabacum leaves assessed as passivation by measuring local lesion numbers at 100 mg/l pre-incubated with virus for 30 mins followed by inoculation and measured up to 4 days; assay type: functional; outline: as §5
[18] = tested on: Severe acute respiratory syndrome-related coronavirus; experiment: Inhibition of SARS coronavirus M protease using AVLQSGFRKK as substrate at 20 uM by FRET assay relative to control
Outline: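 Purified SARS-CoV Mpro assayed by FRET. Protein, compound and substrate were preheated at 37 °C and oscillated. Fluorescence (ex 320/em 405 nm) was read every 5 s for 200 reads.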

SMILES | inhibition at 50 µg/mL (Ceratobasidium cereale [1]) [%] | inhibition at 50 µg/mL (Sclerotinia sclerotiorum) [%] | inhibition at 50 µg/mL (Phytophthora capsici) [%] | inhibition at 50 µg/mL [2] [%] | inhibition at 50 µg/mL (Colletotrichum) [%] | inhibition at 50 µg/mL (Fusarium fujikuroi) [%] | MIC (Candida albicans [4]) [µg/mL] | MIC (Candida albicans [5]) [µg/mL] | inhibition (Candida albicans [6]) [%] | inhibition (Candida albicans [7]) [%] | MIC (Candida albicans [8]) [µg/mL] | MIC (Candida albicans [9]) [µg/mL] | MIC (Candida albicans [10]) [µg/mL] | MIC (Candida albicans [11]) [µg/mL] | inhibition (Arabidopsis thaliana [12]) [%] | inhibition (Arabidopsis thaliana [13]) [%] | inhibition (INH) [14] [%] | inhibition (INH) [15] [%] | inhibition at 500 µg/mL (Tobacco mosaic virus [16]) [%] | inhibition [18] [%] | further results
N#Cc1c(Cl)c(Cl)c(Cl)c(C#N)c1Cl [CHLOROTHALONIL] | 96.8 | 87.6 | 80.8 | 92.5 | 78.6 | 75.4 | – | – | – | – | – | – | – | – | – | – | – | – | – | – | EC50 (Ceratobasidium cereale [3]): 5.3 µg/mL (≈ 19.9 µM)
COc1cc(OC)nc(Sc2ccc(Cl)cc2C(=O)O)n1 | 89.3 | 63.9 | 41.7 | 40.6 | 52.4 | 48.5 | > 100 | > 100 | 80.6 | 96.6 | > 100 | > 100 | > 100 | > 100 | 100 | 34 | 54.5 | 0 | 0 | 4.6 | EC50 (Ceratobasidium cereale [3]): 14.1 µg/mL (≈ 43.2 µM); mortality at 600 µg/mL (Mythimna separata): 5%; inhibition (Tobacco mosaic virus [17]): inactive
COc1nc(OC)nc(Sc2ccc(C#N)cc2Br)n1 | 94 | 13.9 | 8.3 | 56.3 | 19 | 51.5 | > 100 | > 100 | 32.1 | 68.6 | > 100 | > 100 | > 100 | > 100 | 98.3 | 53.1 | 25 | 0 | 0 | 39.3 | EC50 (Ceratobasidium cereale [3]): 12.4 µg/mL (≈ 35.1 µM); mortality at 600 µg/mL (Mythimna separata): 30%; inhibition (Tobacco mosaic virus [17]): inactive
COc1cc(OC)nc(Sc2ccc(C(=O)O)cc2Cl)n1 | 89.3 | 83.3 | 41.7 | 76.6 | 28.6 | 60.6 | > 100 | > 100 | 62.3 | 85 | > 100 | > 100 | > 100 | > 100 | 100 | 31.4 | 73.4 | 30.6 | 0 | 0 | EC50 (Ceratobasidium cereale [3]): 9.2 µg/mL (≈ 28.2 µM); mortality at 600 µg/mL (Mythimna separata): 50%; inhibition (Tobacco mosaic virus [17]): inactive
COc1cc(OC)nc(Sc2ccc(C(=O)O)cc2Br)n1 | 96.4 | 50 | 42.7 | 51.6 | 45.2 | 39.4 | > 100 | > 100 | 70.7 | 94.6 | > 100 | 25 (≈ 67.3 µM) | 12.5 (≈ 33.7 µM) | 25 (≈ 67.3 µM) | 100 | 48.9 | 26.4 | 0 | 0 | 0 | EC50 (Ceratobasidium cereale [3]): 11.4 µg/mL (≈ 30.7 µM); mortality at 600 µg/mL (Mythimna separata): 50%; inhibition (Tobacco mosaic virus [17]): inactive
COc1nc(OC)nc(Oc2cccc(I)c2)n1 | 90.5 | 66.7 | 33.3 | 59.4 | 23.8 | 6.1 | > 100 | > 100 | 0 | 29.4 | > 100 | > 100 | > 100 | > 100 | 84.7 | 8.9 | 88.1 | 80.2 | 17.1 | 0 | EC50 (Ceratobasidium cereale [3]): 10.9 µg/mL (≈ 30.4 µM); inhibition (Tobacco mosaic virus [17]): inactive
COc1cc(OC)nc(Sc2ccc(C(=O)O)cc2F)n1 | 91.7 | 83.3 | 58.3 | 50 | 40.5 | 48.5 | > 100 | > 100 | 81.7 | 91.7 | > 100 | > 100 | > 100 | > 100 | 100 | 40 | 82.2 | 48 | 46.5 | 26.8 | EC50 (Ceratobasidium cereale [3]): 11.8 µg/mL (≈ 38 µM); mortality at 600 µg/mL (Mythimna separata): 30%; inhibition at 100 µg/mL (Tobacco mosaic virus [17]): 6.8%
COc1nc(OC)nc(Sc2ccc(Cl)cc2C#N)n1 | 45.2 | 27.8 | 16.7 | 71.9 | 23.8 | 33.3 | > 100 | > 100 | 52.1 | 79.9 | > 100 | > 100 | > 100 | > 100 | 71.3 | 44.9 | 16.6 | 0 | 0 | 85.1 | mortality at 600 µg/mL (Mythimna separata): 0%; inhibition (Tobacco mosaic virus [17]): inactive
COc1nc(OC)nc(Sc2ccc(Cl)cc2C(=O)O)n1 | 52.4 | 61.1 | 8.3 | 40.6 | 16.7 | 0 | > 100 | > 100 | 39.3 | 68.8 | > 100 | > 100 | > 100 | > 100 | 59.6 | 5.5 | 24.2 | 0 | 0 | 24.2 | mortality at 600 µg/mL (Mythimna separata): 40%; inhibition (Tobacco mosaic virus [17]): inactive
